Laboratory results taken from the RNAGym collection of RNA variant scans (doi:10.1126/science.aae0568).
Fewer inactive variants are shown than the library holds.

B1: tRNA (parent)
chain: GUUCCGUUGGCGUAAUGGUAACGCGUCUCCCUCCUAAGGAGAAGACUGCGGGUUCGAGUCCCGUACGGAACG

Variants of: B1
Assay: yeast fitness relative to wild type (ratio to wild type); higher = fitter; tRNA-Arg(CCU), competitive growth, 37 C, YPD
Method in brief: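 A pool of Saccharomyces cerevisiae strains, each with a tRNA-Arg(CCU) gene variant at the native genomic locus, was competed in YPD at 37°C for 24 hours across six parallel replicates. The variants had been chemically synthesised at a 3% per-site mutation rate over 69 sites, and gene amplicons before and after competition were read by 100-nucleotide paired-end sequencing. Darwinian fitness relative to wild type rested on changes in genotype frequencies. Genotypes required ≥ 100 starting reads, and estimates < 0.5 were set to 0.5.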

C4G U8C C49A and C4G U8C G25A A42U A70U cannot be ordered by yeast fitness: ≤ 0.5 for the first, ≤ 0.5 for the second.

C4G U28A C33G and C4G G12A C24U cannot be ordered by yeast fitness: ≤ 0.5 for the first, ≤ 0.5 for the second.

C4G U8A G12A A42G G44A U64C and C4U A15G C27U G41A cannot be ordered by yeast fitness: ≤ 0.5 for the first, ≤ 0.5 for the second.

C4G G25A U54G and C4G U19C C22G G50A A57C cannot be ordered by yeast fitness: ≤ 0.5 for the first, ≤ 0.5 for the second.

C4G G23C G52A U54C and C4G U32A G38C cannot be ordered by yeast fitness: ≤ 0.5 for the first, ≤ 0.5 for the second.

Compared with C4G U7A U59A, C4G G51C is higher in yeast fitness: 0.621 for the first, 0.647 for the second.

C4G U7G C34A and C4G U13C C60G A65U cannot be ordered by yeast fitness: ≤ 0.5 for the first, ≤ 0.5 for the second.

Compared with C4G G48C, C4G G23C G67C is lower in yeast fitness: 0.822 for the first, ≤ 0.5 for the second.

C4G U32A C34G G41C C49G and C4G G12U A14C C49U A65U cannot be ordered by yeast fitness: ≤ 0.5 for the first, ≤ 0.5 for the second.

Compared with C4G U7A G10C A20C, C4G U8C C24G A42C G67A is higher in yeast fitness: ≤ 0.5 for the first, 0.558 for the second.

First: C4U A20C A65C
Second: C4G U16C G44A G48A G50C A57U
The yeast fitness of the first is higher: 0.719 for the first, ≤ 0.5 for the second.

Going from C4G U16C G44A G48A G50C to C4U A15G G23C A37U A65U, the yeast fitness rises from 0.511 to 0.57.

Compared with C4G G44C U47A, C4G U16G U19C A21C C49U G50A is higher in yeast fitness: 0.592 for the first, 0.621 for the second.

First: C4G U7A G10C A20C G67U
Second: C4G G17A G52A
The yeast fitness of the first is higher: 0.527 for the first, ≤ 0.5 for the second.

C4G U7C C27A A43U U59G and C4G U8A G18C U32A U47C U54C cannot be ordered by yeast fitness: ≤ 0.5 for the first, ≤ 0.5 for the second.

First: C4G G38A C55U
Second: C4U A21G C46A G67A
The yeast fitness of the first is lower: ≤ 0.5 for the first, 0.63 for the second.

First: C4G U26C C46U
Second: C4U A21U C66A
The yeast fitness of the first is higher: 0.702 for the first, ≤ 0.5 for the second.

C4U A15C C30G A69C and C4U A15C C30G A69U cannot be ordered by yeast fitness: ≤ 0.5 for the first, ≤ 0.5 for the second.

Going from C4U A14C U59A C60U to C4U A15G C60G, the yeast fitness rises from ≤ 0.5 to 0.537.

C4G U8A G12A A57G and C4G U53A G56A cannot be ordered by yeast fitness: ≤ 0.5 for the first, ≤ 0.5 for the second.

Compared with C4G G67A A70G, C4G G18C C33G G41A C55G is lower in yeast fitness: 0.665 for the first, ≤ 0.5 for the second.

Going from C4G G17A U26C A40G A70C to C4U A15C C27A C31U A43G C60A, the yeast fitness falls from 0.793 to 0.526.

C4U A20C C24G G56A C62A and C4G U7G G12C A20U C34A G41C A45C U47A C55A cannot be ordered by yeast fitness: ≤ 0.5 for the first, ≤ 0.5 for the second.

Compared with C4G U19A G44C, C4G U28A C31G is lower in yeast fitness: 0.535 for the first, ≤ 0.5 for the second.

Going from C4G G48C G67C to C4U A36C A45C, the yeast fitness falls from 0.542 to ≤ 0.5.

First: C4G U35A
Second: C4G U35C
The yeast fitness of the first is lower: 0.772 for the first, 0.942 for the second.

C4G U7C A14C C30U A40U C49U and C4U A15C G17A G18A A36C C55U C66A cannot be ordered by yeast fitness: ≤ 0.5 for the first, ≤ 0.5 for the second.

C4G U7G G12C A20U and C4G U28A A40C G50A cannot be ordered by yeast fitness: ≤ 0.5 for the first, ≤ 0.5 for the second.

C4G G17A C29U C66U and C4G U7G C60A C62U G68C cannot be ordered by yeast fitness: ≤ 0.5 for the first, ≤ 0.5 for the second.

Going from C4G U13C A15G G48A C61A to C4U A21G G52A, the yeast fitness falls from 0.672 to ≤ 0.5.

C4G U8C U47A and C4G U13C A45U G56C cannot be ordered by yeast fitness: ≤ 0.5 for the first, ≤ 0.5 for the second.

C4G U19A A37U A42G A65C G67A and C4G U13C A40U A42C C66U cannot be ordered by yeast fitness: ≤ 0.5 for the first, ≤ 0.5 for the second.

C4G U13C G39C and C4G G23C C61U cannot be ordered by yeast fitness: ≤ 0.5 for the first, ≤ 0.5 for the second.

Going from C4U A15G C22U to C4G G17A A70G, the yeast fitness rises from 0.559 to 0.567.

C4G G18C G51A and C4G U8G A21C cannot be ordered by yeast fitness: ≤ 0.5 for the first, ≤ 0.5 for the second.

Compared with C4G G44C, C4G G44A is lower in yeast fitness: 0.826 for the first, 0.726 for the second.

Going from C4G U13C A70G to C4G U8C C11G C46U, the yeast fitness falls from 0.618 to ≤ 0.5.

C4U A21U A36G A43C C55U A65G and C4G U7A C31G U59A cannot be ordered by yeast fitness: ≤ 0.5 for the first, ≤ 0.5 for the second.

C4G U7G G10C C24U C29A A45U C46G U47A G50A U64G and C4G G38C G63A G68C A69G cannot be ordered by yeast fitness: ≤ 0.5 for the first, ≤ 0.5 for the second.

First: C4G U19C A43G A45C C46U
Second: C4U A20C C34G A36G
The yeast fitness of the first is lower: ≤ 0.5 for the first, 0.606 for the second.

Going from C4G U26A A43U C46G to C4G G63C, the yeast fitness rises from 0.593 to 0.622.

Compared with C4G G48C G51C A57U G68C, C4U A20U A40U is higher in yeast fitness: 0.55 for the first, 0.646 for the second.

Going from C4U A14G C34G G50C G56C to C4G U16C A70C, the yeast fitness rises from 0.637 to 0.709.

Going from C4U A15U A42C U47A A65G to C4G U8C G17A C27G A36U C62G, the yeast fitness rises from ≤ 0.5 to 0.607.

C4G U16C U32A C46U G63C and C4U A20C G51C A57G cannot be ordered by yeast fitness: ≤ 0.5 for the first, ≤ 0.5 for the second.

Compared with C4G G18C C62G, C4G U19C is higher in yeast fitness: ≤ 0.5 for the first, 0.99 for the second.

First: C4G U7G A21C
Second: C4U A15U A45C
The yeast fitness of the first is lower: ≤ 0.5 for the first, 0.611 for the second.

Going from C4U A14G A36G C60G C61A to C4G G58A, the yeast fitness rises from ≤ 0.5 to 1.05.

Compared with C4G G58C, C4G U7C U13G is lower in yeast fitness: 1.1 for the first, 0.537 for the second.

Compared with C4U A20C C22U U47A C62U, C4G G23A A36G G68U is lower in yeast fitness: 0.753 for the first, ≤ 0.5 for the second.

C4G G23C C60G and C4U A20G U28C C31U G50C C55G U59C C60U G67U cannot be ordered by yeast fitness: ≤ 0.5 for the first, ≤ 0.5 for the second.

Going from C4G G23C A45U to C4G G39A A65U, the yeast fitness rises from ≤ 0.5 to 0.576.

C4G G39A A65C and C4G G17C C22G cannot be ordered by yeast fitness: ≤ 0.5 for the first, ≤ 0.5 for the second.

C4G U28A G39A and C4G U28C C55U cannot be ordered by yeast fitness: ≤ 0.5 for the first, ≤ 0.5 for the second.

Going from C4U A21G C46A A70U to C4G U47C, the yeast fitness rises from 0.76 to 0.865.

Going from C4G U47A to C4G G12A C49U C60A C61A, the yeast fitness falls from 0.854 to ≤ 0.5.

Compared with C4U A21C G41U, C4G U8A G18C U32A U47C is lower in yeast fitness: 0.625 for the first, 0.574 for the second.

First: C4G U16C C27G A40G G48A A57C
Second: C4G G17A A36G C46U
The yeast fitness of the first is higher: 0.572 for the first, ≤ 0.5 for the second.

Compared with C4G U13A U54C, C4G U7G G9A A20G C22A G41A A69C is lower in yeast fitness: 0.548 for the first, ≤ 0.5 for the second.

C4U A14C C22A U54C C55G and C4U A21G U32A A40C C46A C62U G67A cannot be ordered by yeast fitness: ≤ 0.5 for the first, ≤ 0.5 for the second.

Compared with C4G G17C C33G, C4G U19A C29G G41A C46U U54C C60A is higher in yeast fitness: ≤ 0.5 for the first, 0.737 for the second.

Going from C4G U7A G9A C11U C30G C62A to C4U A20C C27U A40C, the yeast fitness falls from 0.628 to 0.605.

Compared with C4G G58A U64A, C4G G41C is higher in yeast fitness: ≤ 0.5 for the first, 0.834 for the second.

C4G U7A U26A A40C A42G G58C G68A and C4G G50A C55U cannot be ordered by yeast fitness: ≤ 0.5 for the first, ≤ 0.5 for the second.

Going from C4G U7G C31U A65U to C4U A14U A36U, the yeast fitness rises from ≤ 0.5 to 0.545.

C4U A36C C46U and C4G G23C G56C cannot be ordered by yeast fitness: ≤ 0.5 for the first, ≤ 0.5 for the second.

C4U A14U A43U G68A and C4G U7G G12C cannot be ordered by yeast fitness: ≤ 0.5 for the first, ≤ 0.5 for the second.

C4U A20U G50A G52A C60U C61G and C4G U35A C61A cannot be ordered by yeast fitness: ≤ 0.5 for the first, ≤ 0.5 for the second.

First: C4G G18A C30U
Second: C4G U7A G9A C11U C55U
The yeast fitness of the first is higher: 0.57 for the first, ≤ 0.5 for the second.

First: C4G U28C A69U
Second: C4G G18C A57U
The yeast fitness of the first is higher: 0.568 for the first, ≤ 0.5 for the second.

Going from C4G U7A U19C A20C U53C to C4U A15G U16C, the yeast fitness rises from ≤ 0.5 to 0.728.

Compared with C4G G41C C46A, C4G G25C C30G is lower in yeast fitness: 0.709 for the first, 0.622 for the second.

C4G U13A A21C U35A A65C and C4G U16C C31U A36G cannot be ordered by yeast fitness: ≤ 0.5 for the first, ≤ 0.5 for the second.

Going from C4G G12A G68U to C4G G41A C66U, the yeast fitness rises from ≤ 0.5 to 0.525.

Going from C4U A14C to C4G G25A, the yeast fitness rises from 0.749 to 0.894.

First: C4G G17A A43G
Second: C4G G18C G68C
The yeast fitness of the first is lower: ≤ 0.5 for the first, 0.636 for the second.

C4U A14C C49G C55G and C4G U8A C11G A42U U64C G68C cannot be ordered by yeast fitness: ≤ 0.5 for the first, ≤ 0.5 for the second.

C4U A21C U59C and C4U A21C C24U G38A G63C cannot be ordered by yeast fitness: ≤ 0.5 for the first, ≤ 0.5 for the second.

C4G U35G A43C U47C and C4G G38A C66U cannot be ordered by yeast fitness: ≤ 0.5 for the first, ≤ 0.5 for the second.

First: C4G G17A
Second: C4G U16C C31U A70C
The yeast fitness of the first is higher: 0.724 for the first, ≤ 0.5 for the second.

C4U A14C G51C and C4G U26C G50A cannot be ordered by yeast fitness: ≤ 0.5 for the first, ≤ 0.5 for the second.

C4G U47A G68A and C4G U16G A20C A21G C30U cannot be ordered by yeast fitness: ≤ 0.5 for the first, ≤ 0.5 for the second.

Going from C4U A14U C30A U54G A65C to C4U A14G C30A, the yeast fitness rises from 0.634 to 0.812.

Work on C4U A15C yielded a yeast fitness of 0.763.
